ChEMBL document CHEMBL5046217, “Discovery of New Imidazo[2,1-b]thiazole Derivatives as Potent Pan-RAF Inhibitors with Promising In Vitro and In Vivo Anti-melanoma Activity” (J Med Chem, 2021)

Columns and labels:
LOX IMVI [1] = assay: Antiproliferative activity against human LOX IMVI cells assessed as cell growth inhibition measured after 48 hrs by SRB assay
NSCLC = assay: Antiproliferative activity against human NSCLC cell line assessed as cell growth inhibition measured after 48 hrs by SRB assay
[2] = biological target: T1, Receptor-type tyrosine-protein kinase FLT3 (Homo sapiens, UniProt P36888); assay: Inhibition of FLT3 (unknown origin) incubated for 1 hr by qPCR analysis
T1 sequence (P36888 whole entry): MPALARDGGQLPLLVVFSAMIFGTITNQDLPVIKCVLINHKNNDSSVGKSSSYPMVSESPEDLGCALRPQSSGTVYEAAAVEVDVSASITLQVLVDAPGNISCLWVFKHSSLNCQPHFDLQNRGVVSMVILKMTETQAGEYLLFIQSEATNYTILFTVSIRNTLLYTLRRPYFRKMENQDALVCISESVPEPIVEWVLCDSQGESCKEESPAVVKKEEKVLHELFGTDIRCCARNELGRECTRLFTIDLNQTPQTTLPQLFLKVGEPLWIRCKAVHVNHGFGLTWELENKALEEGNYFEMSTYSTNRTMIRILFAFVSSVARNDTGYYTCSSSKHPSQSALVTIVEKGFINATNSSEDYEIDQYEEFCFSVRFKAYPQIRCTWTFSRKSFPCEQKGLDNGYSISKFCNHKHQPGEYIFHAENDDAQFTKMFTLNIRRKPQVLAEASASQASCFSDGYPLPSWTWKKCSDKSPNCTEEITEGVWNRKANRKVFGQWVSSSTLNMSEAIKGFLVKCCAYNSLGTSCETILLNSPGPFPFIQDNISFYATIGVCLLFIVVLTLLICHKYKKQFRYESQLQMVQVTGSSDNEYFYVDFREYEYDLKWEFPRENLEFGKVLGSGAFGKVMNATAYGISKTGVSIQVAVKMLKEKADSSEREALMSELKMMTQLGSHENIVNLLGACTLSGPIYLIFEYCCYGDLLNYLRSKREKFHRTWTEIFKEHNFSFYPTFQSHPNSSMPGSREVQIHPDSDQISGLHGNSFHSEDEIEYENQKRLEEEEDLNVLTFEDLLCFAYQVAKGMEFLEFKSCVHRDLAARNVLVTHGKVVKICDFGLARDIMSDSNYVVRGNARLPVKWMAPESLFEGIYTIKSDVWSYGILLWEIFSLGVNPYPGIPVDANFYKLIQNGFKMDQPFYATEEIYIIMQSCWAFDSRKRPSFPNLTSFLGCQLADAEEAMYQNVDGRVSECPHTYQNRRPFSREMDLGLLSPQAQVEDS
Summary of the method: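 Competition binding assay. Kinases were either T7-phage-tagged (grown in an E. coli BL21-derived host) or expressed in HEK-293 cells and DNA-tagged. […] Bound kinase was eluted with non-biotinylated ligand and quantified by qPCR.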

[3] = Cytotoxicity against human BJ cells assessed as cell growth inhibition incubated for 48 hrs by MTT assay; type: toxicity, cell-based
Summary of the method: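 BJ1 normal skin fibroblasts were seeded at 10 × 10³ cells/well with compound in triplicate wells and grown in DMEM-F12 at 37 °C, 5% CO₂, across an eight-point dilution series. Growth inhibition was calculated as (1 − T/C) × 100, and IC50 was taken from the dose–response curve.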

SK-MEL-28 = assay: Antiproliferative activity against human SK-MEL-28 cells assessed as cell growth inhibition measured after 48 hrs by SRB assay; conditions: SK-MEL-28, 48 h
M14 [4] = assay: Antiproliferative activity against human M14 cells assessed as total growth inhibition measured after 48 hrs by SRB assay; conditions: M14, 48 h
in vitro = conditions: human, BJ cells and Malme-3M cells
[5] = tested on: Panel ovarian (Carcinoma cell lines); assay: Antiproliferative activity against human Panel ovarian (Carcinoma cell lines) assessed as cell growth inhibition measured after 48 hrs by SRB assay
[6] = tested on: Panel leukemia (Carcinoma cell lines); assay: Antiproliferative activity against human Panel leukemia (Carcinoma cell lines) assessed as cell growth inhibition measured after 48 hrs by SRB assay
Malme-3M = assay: Antiproliferative activity against human Malme-3M cells assessed as total growth inhibition measured after 48 hrs by SRB assay
UACC-257 [7] = assay: Antiproliferative activity against human UACC-257 cells assessed as cell growth inhibition measured after 48 hrs by SRB assay; conditions: UACC-257, 48 h
LOX IMVI [8] = assay: Antiproliferative activity against human LOX IMVI cells assessed as total growth inhibition measured after 48 hrs by SRB assay
M14 [9] = assay: Antiproliferative activity against human M14 cells assessed as cell growth inhibition measured after 48 hrs by SRB assay; conditions: M14, 48 h
SK-MEL-2 = assay: Antiproliferative activity against human SK-MEL-2 cells assessed as total growth inhibition measured after 48 hrs by SRB assay; conditions: SK-MEL-2, 48 h
SK-MEL-5 = assay: Antiproliferative activity against human SK-MEL-5 cells assessed as total growth inhibition measured after 48 hrs by SRB assay; conditions: SK-MEL-5, 48 h
UACC-62 = assay: Antiproliferative activity against human UACC-62 cells assessed as cell growth inhibition measured after 48 hrs by SRB assay; conditions: UACC-62, 48 h
UACC-257 [10] = assay: Antiproliferative activity against human UACC-257 cells assessed as total growth inhibition measured after 48 hrs by SRB assay; conditions: UACC-257, 48 h
MDA-MB-435 = assay: Antiproliferative activity against human MDA-MB-435 cells assessed as total growth inhibition measured after 48 hrs by SRB assay; conditions: MDA-MB-435, 48 h
[11] = tested on: Panel CNS (Carcinoma cell lines); assay: Antiproliferative activity against human Panel CNS (Carcinoma cell lines) assessed as cell growth inhibition measured after 48 hrs by SRB assay
[12] = tested on: Panel melanoma (Carcinoma cell lines); assay: Antiproliferative activity against human Panel melanoma (Carcinoma cell lines) assessed as cell growth inhibition measured after 48 hrs by SRB assay
[13] = biological target: Serine/threonine-protein kinase B-raf (Homo sapiens, UniProt P15056); assay: Inhibition of human wild type BRAF using myelin basic protein as substrate in presence of [gamma-33P]ATP incubated for 40 mins by scintillation counting method
Summary of the method: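 Radiometric kinase assay run at Reaction Biology. Kinase (5−10 mU) in 25 mM Tris pH 7.5, 0.02 mM EGTA, 10 mM magnesium acetate with 0.66 mg/mL myelin basic protein and [γ-33P]ATP at 1 μM ATP. Reaction started with Mg-ATP and run 40 min at room temperature, then stopped with 3% phosphoric acid. Spotted on P30 filtermat, washed, scintillation counted.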

[14] = tested on: Panel colon (Carcinoma cell lines); assay: Antiproliferative activity against human Panel colon (Carcinoma cell lines) assessed as cell growth inhibition measured after 48 hrs by SRB assay
[15] = biological target: Tyrosine-protein kinase ABL1 (Homo sapiens, UniProt P00519); assay: Inhibition of ABL1 (unknown origin) incubated for 1 hr by qPCR analysis
[16] = Cytotoxicity against human L132 cells assessed as cell growth inhibition incubated for 48 hrs by MTT assay; type: toxicity, cell-based
[17] = tested on: Panel melanoma (Carcinoma cell lines); assay: cells; conditions: Homo sapiens, 48 h, read-out: INH

Tyrosine-protein kinase ABL1, sequence (P00519 whole entry): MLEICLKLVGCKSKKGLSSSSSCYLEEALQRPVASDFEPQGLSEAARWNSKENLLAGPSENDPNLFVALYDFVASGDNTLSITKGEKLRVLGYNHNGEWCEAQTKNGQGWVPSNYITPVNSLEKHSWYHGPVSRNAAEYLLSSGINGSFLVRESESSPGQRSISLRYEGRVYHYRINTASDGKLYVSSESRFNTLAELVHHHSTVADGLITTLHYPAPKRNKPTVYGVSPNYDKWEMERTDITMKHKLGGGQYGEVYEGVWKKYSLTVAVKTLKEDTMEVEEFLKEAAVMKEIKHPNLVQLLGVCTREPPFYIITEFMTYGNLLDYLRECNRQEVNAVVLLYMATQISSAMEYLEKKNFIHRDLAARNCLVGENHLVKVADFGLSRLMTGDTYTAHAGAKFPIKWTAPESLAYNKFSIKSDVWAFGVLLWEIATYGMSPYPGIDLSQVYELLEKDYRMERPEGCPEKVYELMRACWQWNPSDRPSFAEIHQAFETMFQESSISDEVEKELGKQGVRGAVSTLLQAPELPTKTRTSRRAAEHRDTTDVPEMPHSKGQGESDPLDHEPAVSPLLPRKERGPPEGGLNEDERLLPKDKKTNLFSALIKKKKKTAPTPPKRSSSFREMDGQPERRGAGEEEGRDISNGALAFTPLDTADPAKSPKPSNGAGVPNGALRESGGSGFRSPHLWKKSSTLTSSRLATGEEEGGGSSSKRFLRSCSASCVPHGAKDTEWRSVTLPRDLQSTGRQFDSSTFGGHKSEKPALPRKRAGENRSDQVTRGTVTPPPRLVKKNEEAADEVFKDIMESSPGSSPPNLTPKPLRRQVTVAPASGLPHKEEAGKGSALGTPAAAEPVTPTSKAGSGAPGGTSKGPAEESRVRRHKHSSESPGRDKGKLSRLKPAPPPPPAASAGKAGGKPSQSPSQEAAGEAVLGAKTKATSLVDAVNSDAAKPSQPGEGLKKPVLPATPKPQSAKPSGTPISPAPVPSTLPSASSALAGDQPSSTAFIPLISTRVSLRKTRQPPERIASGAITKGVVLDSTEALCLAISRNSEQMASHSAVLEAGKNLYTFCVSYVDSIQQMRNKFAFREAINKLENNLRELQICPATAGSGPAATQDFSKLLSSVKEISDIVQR
Serine/threonine-protein kinase B-raf, sequence (P15056 whole entry): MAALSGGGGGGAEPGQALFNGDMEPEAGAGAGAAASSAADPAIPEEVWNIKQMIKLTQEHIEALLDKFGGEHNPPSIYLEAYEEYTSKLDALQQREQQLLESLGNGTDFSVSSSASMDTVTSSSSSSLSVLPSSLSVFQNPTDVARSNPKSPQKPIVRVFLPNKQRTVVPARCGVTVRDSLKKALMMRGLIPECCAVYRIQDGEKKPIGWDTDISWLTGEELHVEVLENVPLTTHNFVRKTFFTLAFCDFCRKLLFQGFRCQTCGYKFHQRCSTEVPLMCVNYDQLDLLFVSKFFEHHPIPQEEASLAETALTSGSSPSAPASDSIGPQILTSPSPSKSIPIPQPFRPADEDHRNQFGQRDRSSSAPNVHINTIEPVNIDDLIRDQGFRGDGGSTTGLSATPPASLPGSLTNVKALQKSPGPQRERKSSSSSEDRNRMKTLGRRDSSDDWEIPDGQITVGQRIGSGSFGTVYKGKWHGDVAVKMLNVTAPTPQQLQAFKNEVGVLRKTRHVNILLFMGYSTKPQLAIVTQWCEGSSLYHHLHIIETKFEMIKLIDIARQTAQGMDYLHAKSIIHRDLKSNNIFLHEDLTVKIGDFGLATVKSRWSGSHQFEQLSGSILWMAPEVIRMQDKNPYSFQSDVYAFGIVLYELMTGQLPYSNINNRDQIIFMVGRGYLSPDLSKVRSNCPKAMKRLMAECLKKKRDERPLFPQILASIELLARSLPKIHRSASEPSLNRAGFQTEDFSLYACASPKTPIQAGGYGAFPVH

O=S(=O)(NCCCNc1nccc(-c2c(-c3cccc(O)c3)nc3sccn23)n1)c1cccc(F)c1
IC50 (LOX IMVI [1]): 1.91 µM | IC50 (NSCLC): 2.55 µM | IC50 [2]: 1.48 µM | IC50 at 48 h [3]: 45.2 µM | IC50 (SK-MEL-28): 2.29 µM | TGI (M14 [4]): 10.2 µM | selectivity ratio (in vitro): 17.4 | IC50 [5]: 2.97 µM | IC50 [6]: 2.04 µM | TGI (Malme-3M): 7.86 µM | IC50 (UACC-257 [7]): 2.85 µM | TGI (LOX IMVI [8]): 5.82 µM | IC50 (M14 [9]): 2.54 µM | TGI (SK-MEL-2): 6.57 µM | TGI (SK-MEL-5): 2.28 µM | IC50 (UACC-62): 0.75 µM | TGI (UACC-257 [10]): > 100 µM | TGI (MDA-MB-435): 6.51 µM | IC50 [11]: 3.19 µM | IC50 [12]: 2.03 µM | IC50 [13]: 0.0042 µM | IC50 [14]: 3.02 µM | IC50 [15]: 13.6 µM | IC50 at 48 h [16]: 56.3 µM | inhibition at 10 µM [17]: 101%
